The list is not random: actives were taken first. Their share in the collection is about 2%.
S100A4 inh HTS = blocks human S100A4 binding to myosin IIA peptide | actives 0.14% (n = 360,000) | inhibition, % at 10.7 µM | S100A4/TAMRA-MyoIIA peptide fluorescence polarization;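 active = mean inhibition of at least 70% across replicates, with every replicate also reaching that level; inconclusive = mean inhibition reaches 70% but some replicates fall short; inactive = mean inhibition below 70%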
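System – human S100A4 monomer protein, biochemical binding assay · Buffer or medium – Calcium-containing HEPES buffer, pH 7.2 · Timing – 5 min between mix addition and reading · Also added – TAMRA-labelled myosin IIA heavy-chain peptide probe, 5 nM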
DENV2 CPE = protects cells from dengue virus 2 cytopathic effect | DENV2-infected cells, cytopathic effect rescue, plate reader | CPE inhibition, % at 9.99 µM | actives 1.7% (n = 350,000) | AID 651640; in the data active = CPE inhibition above about 20%, passing the limit was not always enough; inconclusive = no clear call, values can overlap the other calls; tested in BHK-21 cells
Xi reactivation = X-chromosome reactivation activator; actives 0.055% (n = 360,000); AID 743238; XiGFP mouse fibroblasts, % GFP-positive cells imaging, 3 d; cells co-treated with 5-aza-dC sensitizer; scaled so ellipticine positive control = 100%; activation, % at 7.58 µM;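 active = mean normalized replicate activation at least 10% and every replicate at or above 10%; inconclusive = only one of the two criteria met; inactive = mean below 10% and not all replicates reach 10%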
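material = 68-5-11 XiGFP fibroblast line | medium = DMEM plus 5-aza-dC sensitizer | schedule = 3 days compound exposure | benchmarks = positive control ellipticine, 6 µM final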
E-sel inducer = induces E-selectin expression in human endothelial cells; HUVEC E-selectin immunofluorescence imaging; normalized: neutral wells 0, TNF-alpha wells 100; actives 0.37% (n = 260,000); AID 686992; activation, % at 7.58 µM; P16581;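 active = mean E-selectin-positive cell signal at least 10% of the positive control, reached in at least 60% of replicates, without over 20% cell loss; inconclusive = no rule given, readout overlaps actives, possibly toxicity-flagged; inactive = the rest, including those meeting only one limit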
Target sequence (P16581 whole entry, looked up): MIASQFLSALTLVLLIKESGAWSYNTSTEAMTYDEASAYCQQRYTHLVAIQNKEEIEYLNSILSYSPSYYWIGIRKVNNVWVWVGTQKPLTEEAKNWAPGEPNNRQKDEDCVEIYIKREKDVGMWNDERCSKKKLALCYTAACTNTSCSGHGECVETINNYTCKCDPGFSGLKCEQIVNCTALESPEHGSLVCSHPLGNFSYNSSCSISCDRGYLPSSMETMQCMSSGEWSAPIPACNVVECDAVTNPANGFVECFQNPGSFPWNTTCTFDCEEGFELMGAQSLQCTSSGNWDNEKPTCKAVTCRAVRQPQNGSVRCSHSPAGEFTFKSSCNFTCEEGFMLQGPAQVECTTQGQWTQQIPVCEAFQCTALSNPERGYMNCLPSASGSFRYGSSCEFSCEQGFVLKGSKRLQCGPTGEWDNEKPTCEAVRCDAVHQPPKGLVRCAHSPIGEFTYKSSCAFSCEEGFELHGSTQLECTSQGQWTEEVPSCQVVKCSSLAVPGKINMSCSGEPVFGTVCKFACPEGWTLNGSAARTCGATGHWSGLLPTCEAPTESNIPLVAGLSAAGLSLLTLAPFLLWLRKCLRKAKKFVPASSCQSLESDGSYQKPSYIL
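Material: HUVEC primary endothelial cells; Amount: 3,000 cells per well; Dosing: single concentration; Medium: EGM-2 growth medium on 0.1% gelatin-coated wells; Read-out basis: percent E-selectin-positive cells; Signal: immunofluorescence imaging; Control set: TNF-alpha, DMSO.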
Numbers stand for hits; 0 = inactive; ? = inconclusive; - = not tested or not shown.

SMILES	S100A4 inh HTS	DENV2 CPE	Xi reactivation	E-sel inducer
O=C(COC(=O)c1ccccc1NCCO)NNC(=O)c1cccs1	0	0	0	428
O=C(NN/C(=N/S(=O)(=O)c1ccc(Cl)cc1)c1ccccc1)c1ccc(O)cc1	-	-	0	-
O=C(NCC[C@H]1CC[C@@H](NS(=O)(=O)Cc2ccccc2)[C@H](CO)O1)C1CCOCC1	0	0	0	0
Cc1ccccc1S(=O)(=O)N1CC[C@@H]2[C@H]1c1cc(-c3ccc(C#N)cc3)ccc1N[C@@H]2CO	0	77	0	0
COc1cccc(N2CCN(S(=O)(=O)c3cc4c(cc3C)N(C)CCO4)CC2)c1	0	0	0	-
COCCCNC(=O)C[C@@H]1C[C@@]2(C(=O)OC)CC(C)(C)CC=C2N(Cc2ccco2)C1=O	0	21	0	0
CC(NC(=O)COc1ccc(-c2nnco2)cc1)c1ccc(Cl)cc1Cl (stereo not drawn)	-	-	0	-
CC1CCCCC1NC(=O)CN1CCC(NC(=O)c2ccc([N+](=O)[O-])cc2)CC1 (stereo not drawn)	0	?	0	0
O=C(Nc1ccc(Cl)cc1)N(CCCN1CCOCC1)Cc1cccs1	0	26	0	0
O=C1[C@H]2[C@@H](c3ccccc3)N[C@]3(CCCN(Cc4ccc(Br)cc4)C3=O)[C@H]2C(=O)N1Cc1ccccc1	0	0	0	0
COC(=O)C[C@@H]1OC[C@H](Cc2ccccc2)N1S(=O)(=O)c1ccc(C)cc1	0	21	0	0
COc1ccc(S(=O)(=O)Nc2ccc3c(c2)[C@H]2C[C@H](CC(=O)NCC4CC4)O[C@H](CO)[C@H]2O3)cc1	0	0	0	0
O=C(O)c1ccccc1-c1ccccc1C(=O)Nc1ccc2c(c1)CCC2	0	0	0	0
COCC(=O)N1CC(=O)N2[C@H](CO)[C@H](c3ccc(Br)cc3)[C@@H]2C1	0	0	0	0
C[C@@H]1CN([C@H](C)CO)C(=O)c2cc(NS(=O)(=O)c3ccc(F)cc3)ccc2O[C@@H](C)CCCCO[C@H]1CN(C)C(=O)Nc1ccc2c(c1)OCO2	-	0	0	0
O=S(=O)(c1cccc(F)c1)N1CC[C@@H]2[C@H](CO)Nc3ccc(C#Cc4ccccc4F)cc3[C@@H]21	0	24	0	0
CCC(C)(C)C1CCc2[nH]nc(C(=O)NCc3ccccn3)c2C1 (stereo not drawn)	0	77	0	0
COc1cc2c3nnc(-c4ccc(F)cc4)c-3cn(Cc3ccccc3)c2cc1OC	0	0	90.7	0
COc1ccc2c3c(n(C)c2c1)[C@H](CO)N(S(C)(=O)=O)CC31CCN(C(=O)c2ccccn2)CC1	-	77	0	0
CC(=O)c1sc2c(c1OC(=O)c1ccccc1)c(=O)n(-c1ccccc1)c(=S)n2-c1ccccc1	0	0	0	0
COc1ccc(C(C)NC(=O)c2ccccc2Cl)cc1OC (stereo not drawn)	0	64.3	0	-
CC(=O)N1CCN(C(=O)c2cccc(S(=O)(=O)N3CCN(c4ccc(F)cc4)CC3)c2)CC1	0	0	0	-
COCCNC(=O)C1CC2Cn3c(nc4cc(C)c(C)cc43)C2N1C (stereo not drawn)	0	29.1	0	0
CN1CCc2c1nc1ccccc1c2N (tested in a mixture with another compound)	0	0	0	-
CN1c2ccc(-c3ccccc3F)cc2[C@@H]2[C@@H](CCN2C(=O)Nc2cc(F)ccc2F)[C@@H]1CO	-	42	0	0
SMILES	S100A4 inh HTS	DENV2 CPE	Xi reactivation	E-sel inducer
Cc1ccc(C)c(NC(=O)CN(C)C(=O)C2=NNC(=O)CC2)c1	0	0	0	0
O=C(C[C@@H]1CC[C@H]2[C@@H](COC[C@@H](O)CN2S(=O)(=O)c2ccccc2)O1)NCCN1CCCC1	0	?	0	0
COC(=O)c1sc2nc(SCC(=O)N(C)c3ccccc3)n(N)c(=O)c2c1C	0	0	0	154
C[C@@H]1CC2OC(=O)[C@@]3(C)C(=O)CC[C@@](C)(C23)[C@@]1(O)CCc1ccoc1 (stereo partly drawn)	0	0	0	0
C[C@H](CO)N1C[C@H](C)[C@@H](CN(C)Cc2ccc3c(c2)OCO3)Oc2ccc(NC(=O)c3ccncc3)cc2CC1=O	0	29	0	0
O=C(NCC[C@H]1CC[C@H](NC(=O)C2CCCC2)[C@@H](CO)O1)c1ccc(F)cc1	0	29.4	0	0

Source: PubChem BioAssay (Broad Institute)
